Converted amounts (≈) assume the structure as drawn. The source made the active and inactive calls. No cut-off for these calls is given here.
Tests used:
[1] = molecular target: Cytochrome P450 2C19 (Homo sapiens, UniProt P33261); test: Inhibition of CYP2C19 (unknown origin); assay type: ADME
How it was run: (§1)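 CYP inhibition IC50 measured on isoforms CYP3A4, CYP2D6, CYP2C9, CYP2C19 and CYP1A2.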

[2] = molecular target: Voltage-gated inwardly rectifying potassium channel KCNH2 (Homo sapiens, UniProt Q12809); test: Inhibition of human ERG by medium-throughput electrophysiology
Chain of Voltage-gated inwardly rectifying potassium channel KCNH2 (Q12809 whole entry): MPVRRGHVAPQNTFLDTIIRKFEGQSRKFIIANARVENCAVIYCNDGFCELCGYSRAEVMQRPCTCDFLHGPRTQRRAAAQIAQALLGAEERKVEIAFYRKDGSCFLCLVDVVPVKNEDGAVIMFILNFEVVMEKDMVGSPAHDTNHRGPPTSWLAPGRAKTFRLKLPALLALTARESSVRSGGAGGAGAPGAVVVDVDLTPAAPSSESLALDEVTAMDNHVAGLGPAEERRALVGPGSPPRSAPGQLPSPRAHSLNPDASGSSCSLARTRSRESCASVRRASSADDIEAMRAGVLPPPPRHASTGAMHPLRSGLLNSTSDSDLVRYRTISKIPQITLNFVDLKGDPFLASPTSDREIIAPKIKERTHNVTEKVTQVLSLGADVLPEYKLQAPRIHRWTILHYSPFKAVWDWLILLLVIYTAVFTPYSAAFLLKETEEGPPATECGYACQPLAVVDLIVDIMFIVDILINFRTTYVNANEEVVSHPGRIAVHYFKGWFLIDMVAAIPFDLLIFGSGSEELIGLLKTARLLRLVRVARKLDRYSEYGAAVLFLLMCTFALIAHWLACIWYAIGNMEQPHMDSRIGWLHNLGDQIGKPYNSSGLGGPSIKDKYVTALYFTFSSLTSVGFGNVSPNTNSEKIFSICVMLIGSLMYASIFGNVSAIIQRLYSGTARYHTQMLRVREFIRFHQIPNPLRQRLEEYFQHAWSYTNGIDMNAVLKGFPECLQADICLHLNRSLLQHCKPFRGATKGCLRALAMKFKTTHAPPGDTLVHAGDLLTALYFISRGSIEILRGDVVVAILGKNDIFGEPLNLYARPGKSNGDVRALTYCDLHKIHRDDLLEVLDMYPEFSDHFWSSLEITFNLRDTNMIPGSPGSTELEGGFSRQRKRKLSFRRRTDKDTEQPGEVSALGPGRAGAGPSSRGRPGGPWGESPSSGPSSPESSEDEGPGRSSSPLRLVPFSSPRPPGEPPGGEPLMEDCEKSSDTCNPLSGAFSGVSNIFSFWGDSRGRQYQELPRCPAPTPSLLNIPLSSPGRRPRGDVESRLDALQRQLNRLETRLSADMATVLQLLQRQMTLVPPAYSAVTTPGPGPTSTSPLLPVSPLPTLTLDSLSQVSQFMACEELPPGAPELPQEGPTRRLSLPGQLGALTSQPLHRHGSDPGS

[3] = tested on: Mycobacterium tuberculosis; test: Antimycobacterial activity against Mycobacterium tuberculosis H37Rv after 5 days by standard microdilution method; assay type: functional; conditions: 120 h
[4] = Inhibition of Mycobacterium smegmatis recombinant DprE1 using farnesylphosphoryl-beta-D-ribofuranose as substrate assessed as conversion of amplex red to resorufin after 30 mins; parameters: species or system Mycolicibacterium smegmatis
How it was run: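 Msm DprE1 (thioredoxin-6His fusion of Msm Rv3790) at 75 nM, preincubated 30 min with 10 μM FAD. Buffer: 50 mM glycylglycine pH 8.5, 200 mM potassium glutamate, 0.002% Brij-35, 2% DMSO, 25 °C. Started with 300 μM farnesylphosphoryl-β-D-ribofuranose, 0.01 mg/mL HRP and 50 μM Amplex Red.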

[5] = Permeability of the compound from basolateral to apical side in human Caco2 cells; assay type: ADME, cell-based; conditions: Caco-2, read-out: permeability
[6] = molecular target: Cytochrome P450 2C9 (Homo sapiens, UniProt P11712); test: Inhibition of CYP2C9 (unknown origin); assay type: ADME; how it was run: as §1
Chain of Cytochrome P450 2C9 (P11712 whole entry): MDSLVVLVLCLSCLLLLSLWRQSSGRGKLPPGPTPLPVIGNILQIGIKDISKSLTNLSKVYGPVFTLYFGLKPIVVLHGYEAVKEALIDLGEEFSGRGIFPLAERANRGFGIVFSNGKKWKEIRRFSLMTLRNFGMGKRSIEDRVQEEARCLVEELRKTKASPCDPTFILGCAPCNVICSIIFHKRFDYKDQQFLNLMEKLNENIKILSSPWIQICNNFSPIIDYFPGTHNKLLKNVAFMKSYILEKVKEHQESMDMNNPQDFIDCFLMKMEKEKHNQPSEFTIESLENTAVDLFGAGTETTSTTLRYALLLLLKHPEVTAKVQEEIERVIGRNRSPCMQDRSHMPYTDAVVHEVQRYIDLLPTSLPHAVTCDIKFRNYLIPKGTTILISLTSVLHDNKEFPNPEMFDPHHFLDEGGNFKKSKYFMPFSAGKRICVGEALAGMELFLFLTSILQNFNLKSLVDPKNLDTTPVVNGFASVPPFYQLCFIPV

[7] = molecular target: T1, Adenosine receptor A1 (Homo sapiens, UniProt P30542); test: Inhibition of adenosine A1 receptor (unknown origin)
T1 sequence (P30542 whole entry): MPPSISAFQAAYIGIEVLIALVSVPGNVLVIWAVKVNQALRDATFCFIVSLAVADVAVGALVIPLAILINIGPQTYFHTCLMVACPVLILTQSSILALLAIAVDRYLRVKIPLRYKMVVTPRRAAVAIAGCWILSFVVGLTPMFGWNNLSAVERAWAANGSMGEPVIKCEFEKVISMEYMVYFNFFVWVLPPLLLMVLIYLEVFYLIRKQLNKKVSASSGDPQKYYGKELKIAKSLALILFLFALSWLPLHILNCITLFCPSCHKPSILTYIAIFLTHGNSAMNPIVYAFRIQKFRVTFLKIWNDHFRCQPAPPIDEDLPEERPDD
How it was run: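 Secondary pharmacology panel of binding, enzyme and functional assays covering 24 molecular targets. Activity recorded as a defined Ki/IC50/EC50.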

[8] = Octanol-water partition coefficient, log D of the compound by shake-flask method; assay type: physicochemical
[9] = Fraction unbound in human plasma at 20 uM after 18 hrs by equilibrium dialysis method; assay type: ADME, cell-free
[10] = Intrinsic clearance in rat cryopreserved hepatocytes assessed per 10^6 cells at 1 uM up to 120 mins by LC-MS/MS analysis; assay type: ADME, cell-based, Hepatocyte; conditions: read-out: CLH
[11] = Permeability of the compound from apical to basolateral side in human Caco2 cells; assay type: ADME, cell-based; conditions: Caco-2, read-out: permeability
[12] = molecular target: Cytochrome P450 3A4 (Homo sapiens, UniProt P08684); test: Inhibition of CYP3A4 (unknown origin); assay type: ADME; how it was run: as §1
Chain of Cytochrome P450 3A4 (P08684 whole entry): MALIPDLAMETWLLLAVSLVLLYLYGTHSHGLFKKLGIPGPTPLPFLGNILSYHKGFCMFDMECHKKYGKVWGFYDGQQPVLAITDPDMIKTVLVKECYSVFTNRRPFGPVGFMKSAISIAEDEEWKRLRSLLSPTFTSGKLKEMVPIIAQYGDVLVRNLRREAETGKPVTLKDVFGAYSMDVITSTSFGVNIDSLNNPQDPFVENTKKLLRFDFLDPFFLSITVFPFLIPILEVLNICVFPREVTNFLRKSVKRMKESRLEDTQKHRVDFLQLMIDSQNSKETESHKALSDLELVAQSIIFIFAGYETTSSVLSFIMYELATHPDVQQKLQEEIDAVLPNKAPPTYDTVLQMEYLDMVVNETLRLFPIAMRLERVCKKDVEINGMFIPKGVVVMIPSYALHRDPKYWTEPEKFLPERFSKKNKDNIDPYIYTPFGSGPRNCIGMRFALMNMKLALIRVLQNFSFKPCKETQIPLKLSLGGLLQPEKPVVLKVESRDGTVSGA

[13] = Solubility of the compound in 0.1 M phosphate buffer at pH 7.4 after 24 hrs by UV and MS analysis; assay type: physicochemical
[14] = molecular target: T2, Cytochrome P450 1A2 (Homo sapiens, UniProt P05177); test: Inhibition of CYP1A2 (unknown origin); assay type: ADME; how it was run: as §1
T2 sequence (P05177 whole entry): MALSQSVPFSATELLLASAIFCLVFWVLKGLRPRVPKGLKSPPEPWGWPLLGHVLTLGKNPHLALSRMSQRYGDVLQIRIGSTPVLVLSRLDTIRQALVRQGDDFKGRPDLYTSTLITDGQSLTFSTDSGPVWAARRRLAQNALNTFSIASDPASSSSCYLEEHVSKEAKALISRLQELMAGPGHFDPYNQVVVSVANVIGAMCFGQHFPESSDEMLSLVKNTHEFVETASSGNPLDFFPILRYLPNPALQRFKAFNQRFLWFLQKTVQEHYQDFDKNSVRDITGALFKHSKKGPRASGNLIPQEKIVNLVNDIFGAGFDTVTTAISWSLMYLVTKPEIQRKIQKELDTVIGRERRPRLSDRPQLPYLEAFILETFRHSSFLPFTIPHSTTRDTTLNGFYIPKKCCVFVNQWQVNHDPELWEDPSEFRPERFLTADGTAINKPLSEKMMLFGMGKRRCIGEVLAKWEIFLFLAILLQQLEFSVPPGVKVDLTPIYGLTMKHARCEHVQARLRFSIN

[15] = Cytotoxicity against human A549 cells after 72 hrs by resazurin based fluorescence assay; assay type: cell-based; conditions: read-out: MIC
How it was run: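 Cytotoxicity read as MMIC, the MIC on the A549 cell line.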

[16] = Intrinsic clearance in human liver microsomes at 1 uM up to 30 mins by LC-MS/MS analysis; assay type: ADME; conditions: read-out: CLH
[17] = molecular target: Cytochrome P450 2D6 (Homo sapiens, UniProt P10635); test: Inhibition of CYP2D6 (unknown origin); assay type: ADME; how it was run: as §1
Chain of Cytochrome P450 2D6 (P10635 whole entry): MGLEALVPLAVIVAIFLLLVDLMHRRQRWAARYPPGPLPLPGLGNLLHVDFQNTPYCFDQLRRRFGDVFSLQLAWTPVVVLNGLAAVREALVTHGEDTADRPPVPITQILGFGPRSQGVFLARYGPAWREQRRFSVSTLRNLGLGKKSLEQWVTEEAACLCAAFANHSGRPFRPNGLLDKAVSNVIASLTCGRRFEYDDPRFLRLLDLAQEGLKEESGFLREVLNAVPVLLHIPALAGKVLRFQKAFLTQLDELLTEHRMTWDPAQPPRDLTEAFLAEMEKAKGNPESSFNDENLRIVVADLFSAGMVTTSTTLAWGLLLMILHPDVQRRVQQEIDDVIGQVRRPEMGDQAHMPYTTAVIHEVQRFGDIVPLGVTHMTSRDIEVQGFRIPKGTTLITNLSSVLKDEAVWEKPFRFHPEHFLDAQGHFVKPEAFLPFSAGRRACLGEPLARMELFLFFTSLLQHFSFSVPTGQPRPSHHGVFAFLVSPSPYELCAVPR

[18] = tested on: Escherichia coli; test: Antimicrobial activity against Escherichia coli ARC523 at 100 uM; assay type: functional, organism-based
How it was run: (§2)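 Nonmycobacterial panel of Candida albicans, Gram-negative and Gram-positive pathogens.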

[19] = tested on: Streptococcus pneumoniae; test: Antimicrobial activity against Streptococcus pneumoniae ARC548 at 100 uM; assay type: functional, organism-based; how it was run: as §2
[20] = tested on: Klebsiella pneumoniae; test: Antimicrobial activity against Klebsiella pneumoniae ARC1865 at 100 uM; assay type: functional, organism-based; how it was run: as §2
[21] = tested on: Mycobacterium tuberculosis; test: Antimycobacterial activity against Mycobacterium tuberculosis over expressing DprE1 after 5 days by standard microdilution method; assay type: functional; conditions: 120 h
[22] = Solubility of the compound in fed-state simulated intestinal fluid at pH 6.5; assay type: ADME
[23] = tested on: Staphylococcus aureus; test: Antimicrobial activity against Staphylococcus aureus ARC517 at 100 uM; assay type: functional, organism-based; how it was run: as §2
[24] = tested on: Candida albicans; test: Antimicrobial activity against Candida albicans ARC527 at 100 uM; assay type: functional, organism-based; how it was run: as §2
[25] = tested on: Pseudomonas aeruginosa; test: Antimicrobial activity against Pseudomonas aeruginosa ARC545 at 100 uM; assay type: functional, organism-based; how it was run: as §2
[26] = Inhibition of Mycobacterium smegmatis DprE1 Y321H mutant using farnesylphosphoryl-beta-D-ribofuranose as substrate assessed as conversion of amplex red to resorufin after 30 mins; parameters: species or system Mycolicibacterium smegmatis
How it was run: (§3)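 Recombinant M. smegmatis DprE1 (thioredoxin-6His fusion), wild type or Y321H, 75 nM. Enzyme was preincubated 30 min in FAD assay mix: 50 mM glycylglycine pH 8.5, 200 mM potassium glutamate, 10 μM FAD, 0.002% Brij-35, 2% DMSO. Reaction was started with 300 μM farnesylphosphoryl-β-D-ribofuranose, 0.01 mg/mL HRP and 50 μM amplex red at 25 °C.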

[27] = tested on: Mycobacterium tuberculosis; test: Antimycobacterial activity against Mycobacterium tuberculosis H37Rv under hypoxic condition after 6 days by resazurin assay; assay type: functional
[28] = tested on: Haemophilus influenzae; test: Antimicrobial activity against Haemophilus influenzae ARC446 at 100 uM; assay type: functional, organism-based; how it was run: as §2
[29] = tested on: Haemophilus influenzae; test: Antimicrobial activity against Haemophilus influenzae ARC158 at 100 uM; assay type: functional, organism-based; how it was run: as §2
[30] = tested on: Pseudomonas aeruginosa; test: Antimicrobial activity against Pseudomonas aeruginosa ARC546 at 100 uM; assay type: functional, organism-based; how it was run: as §2
[31] = tested on: Mycolicibacterium smegmatis; test: Antimicrobial activity against Mycobacterium smegmatis ATCC 607 at 100 uM; assay type: functional, organism-based
[32] = tested on: Mycolicibacterium smegmatis; test: Ratio of IC50 for Mycobacterium smegmatis DprE1 Y321H mutant to IC50 for Mycobacterium smegmatis recombinant wild type DprE1; how it was run: as §3
[33] = tested on: Escherichia coli; test: Antimicrobial activity against Escherichia coli ARC524 at 100 uM; assay type: functional, organism-based; how it was run: as §2
[34] = tested on: Mycolicibacterium smegmatis; test: Antimicrobial activity against Mycobacterium smegmatis mc2155 at 100 uM; assay type: functional, organism-based; conditions: str. MC2 155

Chain of Cytochrome P450 2C19 (P33261 whole entry, canonical isoform): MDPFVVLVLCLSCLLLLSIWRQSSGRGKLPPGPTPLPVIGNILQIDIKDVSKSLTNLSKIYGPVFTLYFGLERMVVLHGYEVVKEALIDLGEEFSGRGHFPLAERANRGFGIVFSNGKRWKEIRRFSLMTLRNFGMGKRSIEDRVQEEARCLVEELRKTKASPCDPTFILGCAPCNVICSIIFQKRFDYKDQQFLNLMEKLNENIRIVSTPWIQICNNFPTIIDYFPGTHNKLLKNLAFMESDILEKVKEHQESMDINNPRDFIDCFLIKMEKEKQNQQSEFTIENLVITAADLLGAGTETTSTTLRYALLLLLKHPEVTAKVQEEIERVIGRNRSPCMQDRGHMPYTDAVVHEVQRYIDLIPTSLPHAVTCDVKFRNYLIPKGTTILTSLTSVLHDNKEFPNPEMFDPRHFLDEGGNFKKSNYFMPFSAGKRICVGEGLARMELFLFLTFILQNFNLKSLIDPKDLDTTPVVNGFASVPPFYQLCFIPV

Cn1ncc(C(=O)N2[C@@H]3CC[C@H]2C[C@@H](Nc2n[nH]c4ccc(F)cc24)C3)c1Cl
INH [1]: > 30 µM
IC50 [2]: > 33 µM
MIC [3]: 6.25 µM (≈ 2.52 µg/mL)
IC50 [4]: 0.12 µM
Papp B→A [5]: 31 ×10⁻⁶ cm/s
INH [6]: > 30 µM
IC50 [7]: 8 µM
logD [8]: 1.9
fraction unbound at 18 h, 20 µM [9]: 0.08
hepatocyte CLint at 1 µM [10]: 9 µL/min/1e6 cells
Papp A→B [11]: 20 ×10⁻⁶ cm/s
INH [12]: > 30 µM
solubility at 24 h [13]: > 1000 µM
INH [14]: > 30 µM
MCC at 72 h [15]: > 50 µM
microsomal CLint at 1 µM [16]: 4 µL/min/mg
INH [17]: > 30 µM

Cc1onc(C(=O)N2CCC(Nc3cc(=O)n(C)c4cc(F)c(F)cc34)CC2)c1C
Activity [18]: inactive
INH [1]: > 30 µM
Activity [19]: inactive
MIC [3]: 0.78 µM (≈ 0.325 µg/mL)
Activity [20]: inactive
MIC [21]: 100 µM (≈ 41.6 µg/mL)
solubility [22]: 91 µM (≈ 37.9 µg/mL)
IC50 [4]: 0.038 µM
Activity [23]: inactive
Activity [24]: inactive
Papp B→A [5]: 21 ×10⁻⁶ cm/s
Activity [25]: inactive
IC50 [26]: 7.02 µM
Activity [27]: inactive
Activity [28]: inactive
INH [6]: > 30 µM
IC50 [7]: 8 µM
logD [8]: 2.3
Activity [29]: inactive
fraction unbound at 18 h, 20 µM [9]: 0.05
hepatocyte CLint at 1 µM [10]: 17 µL/min/1e6 cells
Activity [30]: inactive
Papp A→B [11]: 22 ×10⁻⁶ cm/s
INH [12]: > 30 µM
solubility at 24 h [13]: 28 µM (≈ 11.7 µg/mL)
INH [14]: > 30 µM
MCC at 72 h [15]: > 16 µM
Activity [31]: inactive
fold change (FC) [32]: 165
Activity [33]: inactive
microsomal CLint at 1 µM [16]: 49 µL/min/mg
INH [17]: > 30 µM
Activity [34]: inactive

Cn1ncc(C(=O)N2[C@@H]3CC[C@H]2C[C@@H](Nc2cc(=O)n(C)c4ncccc24)C3)c1Cl
INH [1]: > 30 µM
IC50 [2]: > 33 µM
MIC [3]: 0.25 µM (≈ 0.107 µg/mL)
solubility [22]: 100 µM (≈ 42.7 µg/mL)
IC50 [4]: 0.026 µM
Papp B→A [5]: 36 ×10⁻⁶ cm/s
INH [6]: > 30 µM
logD [8]: 1.8
fraction unbound at 18 h, 20 µM [9]: 0.01
hepatocyte CLint at 1 µM [10]: 3 µL/min/1e6 cells
Papp A→B [11]: 1 ×10⁻⁶ cm/s
INH [12]: > 30 µM
solubility at 24 h [13]: 20 µM (≈ 8.54 µg/mL)
INH [14]: > 30 µM
MCC at 72 h [15]: > 50 µM
microsomal CLint at 1 µM [16]: 37 µL/min/mg
INH [17]: > 30 µM

Cc1onc(C(=O)N2[C@@H]3CC[C@H]2C[C@@H](Nc2cc(=O)n(C)c4cc(F)c(F)cc24)C3)c1C
INH [1]: > 30 µM
IC50 [2]: 16 µM
MIC [3]: 0.12 µM (≈ 0.0531 µg/mL)
IC50 [4]: 0.017 µM
Papp B→A [5]: 13 ×10⁻⁶ cm/s
INH [6]: > 30 µM
IC50 [7]: 8 µM
logD [8]: 2.8
fraction unbound at 18 h, 20 µM [9]: 0.03
hepatocyte CLint at 1 µM [10]: 56 µL/min/1e6 cells
Papp A→B [11]: 23 ×10⁻⁶ cm/s
INH [12]: > 30 µM
solubility at 24 h [13]: 6 µM (≈ 2.65 µg/mL)
INH [14]: > 30 µM
MCC at 72 h [15]: > 50 µM
microsomal CLint at 1 µM [16]: 107 µL/min/mg
INH [17]: > 30 µM

Cc1onc(C(=O)N2[C@@H]3CC[C@H]2C[C@@H](Nc2cc(=O)n(C)c4nccnc24)C3)c1C
INH [1]: > 30 µM
IC50 [2]: > 33 µM
MIC [3]: 6.2 µM (≈ 2.53 µg/mL)
solubility [22]: 307 µM (≈ 125 µg/mL)
IC50 [4]: 0.183 µM
Papp B→A [5]: 21 ×10⁻⁶ cm/s
INH [6]: > 30 µM
logD [8]: 1.8
fraction unbound at 18 h, 20 µM [9]: 0.05
hepatocyte CLint at 1 µM [10]: 20 µL/min/1e6 cells
Papp A→B [11]: 33 ×10⁻⁶ cm/s
INH [12]: > 30 µM
solubility at 24 h [13]: 132 µM (≈ 53.9 µg/mL)
INH [14]: > 30 µM
MCC at 72 h [15]: > 50 µM
microsomal CLint at 1 µM [16]: 100 µL/min/mg
INH [17]: > 30 µM

— ChEMBL document CHEMBL3286182, “4-aminoquinolone piperidine amides: noncovalent inhibitors of DprE1 with long residence time and potent antimycobacterial activity” (J Med Chem, 2014)
